Measurements reported in ChEMBL document CHEMBL1155721, “Isolation of dolastatin 10 from the marine cyanobacterium Symploca species VP642 and total stereochemistry and biological evaluation of its analogue symplostatin 1” (J Nat Prod, 2001).
The source made the active and inactive calls. The rule behind the calls is not given here.

Assays:
A10 [1] = test: Antitumor activity against rat A10 cells assessed as total loss of cellular microtubule at 150 nM after 18 hrs by indirect immunofluorescence; assay type: functional, cell-based
LoVo = test: Cytotoxicity against human LoVo cells; assay type: functional, cell-based
How it was run: (§1)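 In vitro cytotoxicity was read out by the sulforhodamine B (SRB) assay, and IC50 values were derived from it.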

KB = test: Cytotoxicity against human KB cells; assay type: functional, cell-based; how it was run: as §1
A10 [2] = test: Antitumor activity against rat A10 cells assessed as total loss of cellular microtubule at 0.75 nM after 18 hrs by indirect immunofluorescence; assay type: functional, cell-based
How it was run: (§2)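 Rat A-10 cells were plated on glass coverslips and left to attach and grow for at least 24 h. Drug was then added for 18 h. Cells were fixed and cellular microtubules were visualised by indirect immunofluorescence.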

A10 [3] = test: Antitumor activity against rat A10 cells assessed as loss of cellular microtubule after 18 hrs by indirect immunofluorescence; assay type: functional, cell-based; conditions: A10, 18 h; how it was run: as §2
Mus musculus [4] = test: Toxicity in iv dosed mouse on 1 day; assay type: organism-based; conditions: in vivo, 24 h
How it was run: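 Mice received a single intravenous injection on day 1 at 1.0 or 1.4 mg/kg, and lethality was recorded.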

[5] = Antitumor activity against adriamycin-resistant early stage mouse M17/ADR cell implanted in mouse at 2.8 mg/kg, iv total dosing schedule on day 1 and day 4,7,8; assay type: functional
How it was run: (§3)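 Mice bearing early-stage subcutaneously implanted solid tumours; treatment given intravenously. Activity expressed as T/C and as log kill, (T − C)/(3.32·Td). T and C are the median days for treated and control tumours to reach 750-1000 mg. Td is the tumour volume doubling time.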

[6] = Antitumor activity against adriamycin-resistant early stage mouse M16/C/ADR cell implanted in mouse at 3.15 mg/kg, iv total dosing schedule on day 1 and day 3, 5 to 9; assay type: functional; how it was run: as §3
Mus musculus [7] = test: Liver toxicity in iv dosed mouse; assay type: organism-based; conditions: in vivo
[8] = Antitumor activity against drug-insensitive mouse 16/C cell implanted in mouse at 1.25 mg/kg, iv total dosing schedule on day 1 and day 4 to 6; assay type: functional; how it was run: as §3
MC-38 = test: Antitumor activity against drug-insensitive mouse C38 cell implanted in mouse at 3 mg/kg, iv total dosing schedule on day 3; assay type: functional; how it was run: as §3
A10 [9] = test: Antitumor activity against rat A10 cells assessed as total loss of cellular microtubule at 2.5 nM after 18 hrs by indirect immunofluorescence; assay type: functional, cell-based
Mus musculus [10] = test: Toxicity in iv dosed mouse assessed as local tissue damage; assay type: organism-based; conditions: in vivo
Mus musculus [11] = test: Gastro intestinal toxicity in iv dosed mouse; assay type: organism-based; conditions: in vivo

With `CC[C@]1(O)C[C@@H]2CN(CCc3c([nH]c4ccccc34)[C@@](C(=O)OC)(c3cc4c(cc3OC)N(C)[C@H]3[C@@](O)(C(=O)OC)[C@H](OC(C)=O)[C@]5(CC)C=CCN6CC[C@]43[C@@H]65)C2)C1` the Activity (A10 [1]) was “Active”.
For `CC[C@H](C)[C@@H]([C@@H](CC(=O)N1CCC[C@H]1[C@H](OC)[C@@H](C)C(=O)N[C@@H](Cc1ccccc1)c1nccs1)OC)N(C)C(=O)[C@@H](NC(=O)[C@H](C(C)C)N(C)C)C(C)C` (stereo in doubt) [DOLASTATIN-10], the IC50 (LoVo; lovo) was 0.066 nM and the IC50 (KB; kb) was 0.041 nM.
With `CC[C@H](C)[C@@H]([C@@H](CC(=O)N1CCC[C@H]1[C@H](OC)[C@@H](C)C(=O)N[C@@H](Cc1ccccc1)c1nccs1)OC)N(C)C(=O)[C@@H](NC(=O)[C@H](C(C)C)N(C)C)C(C)C` (stereo in doubt; 1) the Activity (A10 [2]) was “Active”.
In the case of `CC[C@H](C)[C@@H]([C@@H](CC(=O)N1CCC[C@H]1[C@H](OC)[C@@H](C)C(=O)N[C@@H](Cc1ccccc1)c1nccs1)OC)N(C)C(=O)[C@@H](NC(=O)[C@H](C(C)C)N(C)C)C(C)C` (stereo in doubt; 1) [DOLASTATIN-10], the EC50 (A10 [3]) is reported as 0.25 nM, the IC50 (LoVo; Homo sapiens, LoVo) is reported as 0.076 nM and the IC50 (KB; Homo sapiens, KB) is reported as 0.052 nM.
`CC[C@H](C)[C@@H]([C@@H](CC(=O)N1CCC[C@H]1[C@H](OC)[C@@H](C)C(=O)N[C@@H](Cc1ccccc1)c1nccs1)OC)N(C)C(=O)[C@@H](NC(=O)[C@H]([C@@H](C)CC)N(C)C)C(C)C` [SYMPLOSTATIN 1] gave an EC50 (A10 [3]) of 0.6 nM, an LD20 (Mus musculus [4]) of 1 mg/kg and an LD60 (Mus musculus [4]) of 1.4 mg/kg. For the same compound, the T/C [5] was 32%, the T/C [6] was 36% and the Activity (Mus musculus [7]) was “Toxic”. The IC50 (LoVo; Homo sapiens, LoVo) was 0.34 nM, the T/C [8] was 0% and the T/C (MC-38) was 0%. The Activity (A10 [9]) was “Active”, the IC50 (KB; Homo sapiens, KB) was 0.15 nM and the Activity (Mus musculus [10]) was “Toxic”. The Activity (Mus musculus [11]) was “Toxic”.
